Experimental data published in PubChem BioAssay AID504382 (The Scripps Research Institute Molecular Screening Center, 2011).
The campaign covered roughly 2,500 compounds. About 460 (18%) were called active. A selection follows. A number with no mark means an inactive call.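 The calls were made as follows: active = mean activation above a cutoff of low control average plus 3 SD from the earlier screen (cut at about 12% in these data); inactive = the rest.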

experiment: compound fluorescence interference without thin filaments, confirmation, artefact control for cardiac RTF calcium sensitizer project, biochemical (AID 504382); conditions: IANBD fluorescence interference counterscreen, buffer, EC20 Ca2+; at 7.2 µM; active compounds read high; scaled: EC20 calcium 0, EC100 calcium 100
Summary of the method: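 Medium: MOPS/KCl/MgCl2/EGTA/NTA/DTT buffer, pH 7.2 | Reagent: EC20 calcium, 0.472 mM | Compound dosing: 7.2 µM single dose | Times: 15 min compound exposure at 25 °C | Signal: Fluorescence, 480/540 nm | Measure: Interference relative to controls | Repeats: Triplicate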

In order of rising fluorescence artifact activation:
1. Clc1cccc(C[n+]2cc(-c3ccccc3)n3c2CCC3)c1  -0.06%
2. Oc1sc(C=Nc2ccccc2)c2ccccc12  -0.05%
3. COC(=O)CCCNC(=O)CCc1nnc(-c2ccc(-c3ccccc3)cc2)o1  -0.05%
4. CCC(C)[C@H](NC(=O)N1CCC(C)CC1)C(=O)OC (some centres not stated)  -0.05%
5. O=C(CSc1nnc(-c2ccco2)o1)NC1CCCCC1  -0.05%
6. CCn1c(SCC(=O)NNC(=O)c2ccco2)nnc1-c1ccco1  -0.04%
7. CCOC(=O)c1c(NC(=O)COC(=O)Cc2ccccc2[N+](=O)[O-])sc(C(=O)N(C)C)c1C  -0.03%
8. O=C(NCCN1CCOCC1)c1ccc(CS(=O)(=O)c2c(Cl)cccc2Cl)o1  -0.03%
9. O=C(NC(NC(=S)Nc1ccccc1C(=O)O)C(Cl)(Cl)Cl)c1ccco1 (configuration not stated)  0%
10. Cc1ccc(N=Cc2sc(O)c3ccccc23)cc1  0%
11. COC(=O)c1c(-c2ccc(OC)c(OC)c2)csc1N  0%
12. CC1CCC(C(C)C)C(OC(=O)Cn2c(-c3ccccc3)[n+](C)c3ccccc32)C1 (configuration not stated)  0%
13. COc1cccc(/C=N/c2nc3ccccc3[nH]2)c1O  0.01%
14. COc1ccc(NC(=O)C2CC2)cc1OC1CCCC1  0.04%
15. CC1=NN(c2ccc(Br)cc2)C(=O)/C1=C/c1ccc(-c2ccccc2C(=O)O)o1  0.09%
16. COc1ccc(-c2nnc(SCC(=O)c3ccc[nH]3)n2-c2ccccc2)cc1  0.12%
17. COc1ccc(C(=O)Nc2ccccc2-c2ccccc2)cc1Cl  0.15%
18. COc1ccc(N2CC(C(=O)Nc3nc(-c4ccccc4)c(C(C)=O)s3)CC2=O)c(OC)c1 (configuration not stated)  0.16%
19. COc1ccc(/C=[N+](\[O-])C2N(c3ccccc3)C(=S)SC2(C)C)cc1OC (configuration not stated)  0.2%
20. C[C@@H]1CC=C[C@H]2[C@H]1C(=O)N(Cc1ccccc1)[C@H]2c1ccc(-c2cc3ccccc3s2)cc1F  0.21%
21. COc1cc(OC)c(OC)cc1/C=C/C(=O)c1ccc(NS(=O)(=O)c2ccc(C)cc2)cc1  0.29%
22. O=C(CSc1ccc(Cl)cc1)Nc1cccc(NC(=O)c2ccco2)c1  0.39%
23. CC(C)N1CC=C2C(C#N)=C(N)C(C#N)(C#N)C(c3ccccc3)C2C1 (configuration not stated)  0.48%
24. Oc1[nH]c2ccccc2c1N=Nc1cccc(Cl)c1  0.77%
25. COc1ccc(NC(=O)c2cc(C)on2)cc1OC  0.84%
26. CN(C)c1ccc(/C=C/C(=O)c2c(O)c3ccccc3oc2=O)cc1  1.4%
27. O=C(Cc1ccccc1Cl)Nc1cccnc1  1.8%
28. CCOC(=O)c1c(/N=C/c2cccc([N+](=O)[O-])c2O)sc(C)c1C  2.1%
29. CCc1cc[n+](-c2nc([O-])sc2C=O)cc1  2.36%
30. COc1ccc(OC)c(-n2nnnc2SCC(=O)NCCc2ccccc2)c1  3.03%
31. COc1ccc(-c2cc(C(F)(F)F)nc(S(=O)(=O)CCCC(=O)Nc3cc(C)on3)n2)cc1OC  3.3%
32. O=C(O)CCC(=O)Nc1cc(C(F)(F)F)cc(C(F)(F)F)c1  3.32%
33. CCN(CC)c1ccc(/C=C/c2cc(-c3ccccc3)c3ccccc3n2)cc1  3.44%
34. Cc1cc[n+](-c2[nH]c(=O)sc2/C=N/N=C(\[O-])c2ccccc2)cc1C  3.62%
35. CCC(/C=C1\Oc2ccc(OC)cc2N1C)=C\c1sc2ccccc2[n+]1CCCS(=O)(=O)[O-]  4.9%
36. CC1=NN(C(=O)c2ccc(Cn3ccc([N+](=O)[O-])n3)cc2)C(O)(C(F)(F)F)C1 (configuration not stated)  5.1%
37. COc1ccc(C(=O)Nn2cnc3scc(-c4cccs4)c3c2=O)c(O)c1  7.33%
38. CN1CCN(c2ccc(-c3cccc(NC(=O)COc4ccccc4)c3)nn2)CC1  9.37%

In the case of COc1ccc(S(=O)(=O)Nc2cc(C)on2)cc1, the fluorescence artifact activation is reported as 26.7% (active).
In the case of O=C(NC(=S)Nc1ccc2oc(=O)ccc2c1)c1ccco1, the fluorescence artifact activation is reported as 33.8% (active).
In the case of CC(C)(ONC(=O)Nc1ccccc1Cl)C(=O)O, the fluorescence artifact activation is reported as 314% (active).
With CC1=NN(c2ccc(C)c(C)c2)C(=O)/C1=C/c1ccc2c(c1)n(C)c(=O)n2C the fluorescence artifact activation was 16.1% (active).
With COc1ccc(N/C=C\C(=O)c2ccc(Br)cc2)cc1OC the fluorescence artifact activation was 15.4% (active).
In the case of COc1ccc(N=Cc2sc(O)c3ccccc23)cc1, the fluorescence artifact activation is reported as 27.5% (active).
For COc1ccc(-n2nnnc2SCC(=O)c2cc3ccccc3o2)cc1, the fluorescence artifact activation was 12.4% (active).
For CCOc1ccc(-c2nc3scc(-c4cccs4)c3c(=O)[nH]2)cc1, the fluorescence artifact activation was 15.2% (active).
For O=C(CCSc1nnc(-c2ccco2)o1)Nc1ccccc1, the fluorescence artifact activation was 24.7% (active).
